ChEMBL document CHEMBL1127852, “Synthesis and antibacterial activity of thiazolopyrazine-incorporated tetracyclic quinolone antibacterial agents. 2” (1994)
In brackets after ≈: the same amount, converted by molar mass.

What was measured:
Type in all cases: functional
Enterococcus faecalis = experiment: Compound was tested for its minimal inhibitory constant against Gram-positive microorganism Enterococcus faecalis IID682 (Ef)
Procedure, shortened: (§1)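 Serial 2-fold agar dilution on Sensitivity Test agar, inoculum approximately 10^6 CFU/mL, incubated 37 °C for 18 h. MIC taken as lowest concentration preventing visible growth. Values are means of duplicate or triplicate experiments.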

Escherichia coli [1] = experiment: Compound was tested for its minimal inhibitory constant against Gram-negative microorganism Escherichia coli KC-14 (Ec(K)); procedure, shortened: as §1
Escherichia coli [2] = experiment: Compound was tested for its minimal inhibitory constant against Gram-negative microorganism Escherichia coli NIHJ JC-2 (Ec(N)); procedure, shortened: as §1
Klebsiella pneumoniae = experiment: Compound was tested for its minimal inhibitory constant against Gram-negative microorganism Klebsiella pneumoniae B54 (Kp); procedure, shortened: as §1
Micrococcus luteus = experiment: Compound was tested for its minimal inhibitory constant against Gram-positive microorganism Micrococcus luteus ATCC 9341 (MI); procedure, shortened: as §1
Mus musculus [3] = experiment: Compound was tested for Therapeutic effects on systemic infections on mice by peroral administration; conditions: po
Procedure, shortened: (§2)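 Mouse protection against S. aureus IID 803: groups of five male ddY mice (25–28 g) infected i.p. with 0.5 mL bacterial dilution at 100 or 200 times the 50% lethal dose; compound suspended in 1% aqueous gum arabic, given orally 1 h postinfection. Survival scored after 1 week; ED50 with 95% confidence limits by Weil method.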

Pseudomonas aeruginosa [4] = experiment: Compound was tested for its minimal inhibitory constant against Gram-negative microorganism Pseudomonas aeruginosa E-2 (Pa(E)); procedure, shortened: as §1
Pseudomonas aeruginosa [5] = experiment: Compound was tested for its minimal inhibitory constant against Gram-negative microorganism Pseudomonas aeruginosa IFO 3445 (Pa(I)); procedure, shortened: as §1
[6] = tested on: Staphylococcus epidermidis; experiment: Compound was tested for its minimal inhibitory constant against Gram-positive microorganism Staphylococcus epidermidis IAM 1296 (Se); procedure, shortened: as §1
Staphylococcus aureus [7] = experiment: Compound was tested for its minimal inhibitory constant against Gram-positive microorganism Staphylococcus aureus IID 803 (Sa(I)); procedure, shortened: as §1
Staphylococcus aureus [8] = experiment: Compound was tested for its minimal inhibitory constant against Gram-positive microorganism Staphylococcus aureus FDA 209P JC-1 (Sa(F)); procedure, shortened: as §1
Staphylococcus aureus [9] = experiment: Tested for in vitro for antibacterial activity against 16 clinical isolated of methicillin-resistant Staphylococcus aureus
Procedure, shortened: (§3)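 Serial 2-fold agar dilution in Sensitivity Test agar, following the standard method. Clinical MRSA isolates collected in Japan in 1988 and 1989. Inoculum about 10^6 CFU/mL. Plates incubated at 37 °C for 18 h. MIC taken as the lowest concentration that prevented visible growth.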

Staphylococcus aureus [10] = experiment: Tested for in vitro for antibacterial activity against 16 clinical isolated of methicillin-resistant Staphylococcus aureus, range of Minimal inhibitory activity value for isolates; procedure, shortened: as §3
Mus musculus [11] = experiment: Compound was tested for oral efficacy on systemic infections on mice by peroral administration; procedure, shortened: as §2

SMILES	MIC (Enterococcus faecalis)	MIC (Escherichia coli [1])	MIC (Escherichia coli [2])	MIC (Klebsiella pneumoniae)	MIC (Micrococcus luteus)	ED50 (Mus musculus [3])	MIC (Pseudomonas aeruginosa [4])	MIC (Pseudomonas aeruginosa [5])	MIC [6]	MIC (Staphylococcus aureus [7])	MIC (Staphylococcus aureus [8])	MIC50 (Staphylococcus aureus [9])	MIC90 (Staphylococcus aureus [9])	MIC (Staphylococcus aureus [10])	ED50 (Mus musculus [11])	MIC (Staphylococcus aureus [9])
COC[C@H]1CN(c2c(F)cc3c(=O)c(C(=O)O)c4scc5n4c3c2N(C)C5)CCO1	0.2 µg/mL (≈ 0.461 µM)	0.39 µg/mL (≈ 0.9 µM)	0.39 µg/mL (≈ 0.9 µM)	0.39 µg/mL (≈ 0.9 µM)	0.2 µg/mL (≈ 0.461 µM)	1.25 mg/kg	3.13 µg/mL (≈ 7.22 µM)	3.13 µg/mL (≈ 7.22 µM)	0.025 µg/mL (≈ 0.0577 µM)	0.006 µg/mL (≈ 0.0138 µM)	0.025 µg/mL (≈ 0.0577 µM)	–	–	–	–	–
COC[C@@H]1CN(c2c(F)cc3c(=O)c(C(=O)O)c4scc5n4c3c2N(C)C5)CCO1	0.2 µg/mL (≈ 0.461 µM)	0.39 µg/mL (≈ 0.9 µM)	0.2 µg/mL (≈ 0.461 µM)	0.78 µg/mL (≈ 1.8 µM)	0.2 µg/mL (≈ 0.461 µM)	0.82 mg/kg	3.13 µg/mL (≈ 7.22 µM)	3.13 µg/mL (≈ 7.22 µM)	0.05 µg/mL (≈ 0.115 µM)	0.0125 µg/mL (≈ 0.0288 µM)	0.025 µg/mL (≈ 0.0577 µM)	–	–	–	–	–
CN1Cc2csc3c(C(=O)O)c(=O)c4cc(F)c(N5CCOC(CO)C5)c1c4n23 (configuration not stated)	0.1 µg/mL (≈ 0.238 µM)	0.1 µg/mL (≈ 0.238 µM)	0.1 µg/mL (≈ 0.238 µM)	0.39 µg/mL (≈ 0.93 µM)	0.2 µg/mL (≈ 0.477 µM)	–	1.56 µg/mL (≈ 3.72 µM)	1.56 µg/mL (≈ 3.72 µM)	0.05 µg/mL (≈ 0.119 µM)	0.006 µg/mL (≈ 0.0143 µM)	0.0125 µg/mL (≈ 0.0298 µM)	0.39 µg/mL (≈ 0.93 µM)	0.78 µg/mL (≈ 1.86 µM)	≤ 0.006 µg/mL	5.1 mg/kg	–
CC1CN(c2c(F)cc3c(=O)c(C(=O)O)c4scc5n4c3c2N(C)C5)CCO1 (configuration not stated)	0.05 µg/mL (≈ 0.124 µM)	0.1 µg/mL (≈ 0.248 µM)	0.1 µg/mL (≈ 0.248 µM)	0.39 µg/mL (≈ 0.967 µM)	0.1 µg/mL (≈ 0.248 µM)	–	0.78 µg/mL (≈ 1.93 µM)	0.78 µg/mL (≈ 1.93 µM)	0.0125 µg/mL (≈ 0.031 µM)	0.006 µg/mL (≈ 0.0149 µM)	0.0125 µg/mL (≈ 0.031 µM)	0.1 µg/mL (≈ 0.248 µM)	0.2 µg/mL (≈ 0.496 µM)	≤ 0.006 µg/mL	3.5 mg/kg	–
CNCC1CN(c2c(F)cc3c(=O)c(C(=O)O)c4scc5n4c3c2N(C)C5)CCO1 (configuration not stated)	0.2 µg/mL (≈ 0.462 µM)	0.2 µg/mL (≈ 0.462 µM)	0.2 µg/mL (≈ 0.462 µM)	1.56 µg/mL (≈ 3.61 µM)	0.78 µg/mL (≈ 1.8 µM)	–	3.13 µg/mL (≈ 7.24 µM)	3.13 µg/mL (≈ 7.24 µM)	0.1 µg/mL (≈ 0.231 µM)	0.05 µg/mL (≈ 0.116 µM)	0.025 µg/mL (≈ 0.0578 µM)	–	–	–	–	–
CN(C)CC1CN(c2c(F)cc3c(=O)c(C(=O)O)c4scc5n4c3c2N(C)C5)CCO1 (configuration not stated)	0.1 µg/mL (≈ 0.224 µM)	0.2 µg/mL (≈ 0.448 µM)	0.39 µg/mL (≈ 0.873 µM)	0.39 µg/mL (≈ 0.873 µM)	0.2 µg/mL (≈ 0.448 µM)	–	6.25 µg/mL (≈ 14 µM)	6.25 µg/mL (≈ 14 µM)	0.05 µg/mL (≈ 0.112 µM)	0.025 µg/mL (≈ 0.056 µM)	0.025 µg/mL (≈ 0.056 µM)	–	–	–	4.8 mg/kg	–
CN1Cc2csc3c(C(=O)O)c(=O)c4cc(F)c(N5CCOC(CCl)C5)c1c4n23 (configuration not stated)	0.05 µg/mL (≈ 0.114 µM)	0.2 µg/mL (≈ 0.457 µM)	0.2 µg/mL (≈ 0.457 µM)	0.39 µg/mL (≈ 0.891 µM)	0.05 µg/mL (≈ 0.114 µM)	–	1.56 µg/mL (≈ 3.56 µM)	1.56 µg/mL (≈ 3.56 µM)	0.0125 µg/mL (≈ 0.0285 µM)	0.006 µg/mL (≈ 0.0137 µM)	0.0125 µg/mL (≈ 0.0285 µM)	0.1 µg/mL (≈ 0.228 µM)	0.2 µg/mL (≈ 0.457 µM)	< 0.006 µg/mL	–	–
CCC1CN(c2c(F)cc3c(=O)c(C(=O)O)c4scc5n4c3c2N(C)C5)CCO1 (configuration not stated)	0.1 µg/mL (≈ 0.24 µM)	0.39 µg/mL (≈ 0.934 µM)	0.39 µg/mL (≈ 0.934 µM)	0.39 µg/mL (≈ 0.934 µM)	0.2 µg/mL (≈ 0.479 µM)	–	1.56 µg/mL (≈ 3.74 µM)	3.13 µg/mL (≈ 7.5 µM)	0.05 µg/mL (≈ 0.12 µM)	0.025 µg/mL (≈ 0.0599 µM)	0.025 µg/mL (≈ 0.0599 µM)	–	–	–	> 12 mg/kg	–
CC1CN(c2c(F)cc3c(=O)c(C(=O)O)c4scc5n4c3c2N(C)C5)CC(C)O1 (configuration not stated)	0.2 µg/mL (≈ 0.479 µM)	0.39 µg/mL (≈ 0.934 µM)	0.39 µg/mL (≈ 0.934 µM)	0.78 µg/mL (≈ 1.87 µM)	0.2 µg/mL (≈ 0.479 µM)	–	3.13 µg/mL (≈ 7.5 µM)	3.13 µg/mL (≈ 7.5 µM)	0.1 µg/mL (≈ 0.24 µM)	0.0125 µg/mL (≈ 0.0299 µM)	0.0125 µg/mL (≈ 0.0299 µM)	–	–	–	> 12 mg/kg	–
COCC1CN(c2c(F)cc3c(=O)c(C(=O)O)c4scc5n4c3c2N(C)C5)CCO1 (configuration not stated)	0.2 µg/mL (≈ 0.461 µM)	0.39 µg/mL (≈ 0.9 µM)	0.2 µg/mL (≈ 0.461 µM)	0.78 µg/mL (≈ 1.8 µM)	0.2 µg/mL (≈ 0.461 µM)	1.09 mg/kg	3.13 µg/mL (≈ 7.22 µM)	3.13 µg/mL (≈ 7.22 µM)	0.05 µg/mL (≈ 0.115 µM)	0.0125 µg/mL (≈ 0.0288 µM)	0.025 µg/mL (≈ 0.0577 µM)	0.39 µg/mL (≈ 0.9 µM)	0.78 µg/mL (≈ 1.8 µM)	≤ 0.006 µg/mL	1.7 mg/kg	–
CN1Cc2csc3c(C(=O)O)c(=O)c4cc(F)c(N5CCOC(CF)C5)c1c4n23 (configuration not stated)	0.05 µg/mL (≈ 0.119 µM)	0.1 µg/mL (≈ 0.237 µM)	0.1 µg/mL (≈ 0.237 µM)	0.2 µg/mL (≈ 0.475 µM)	0.1 µg/mL (≈ 0.237 µM)	–	0.78 µg/mL (≈ 1.85 µM)	0.78 µg/mL (≈ 1.85 µM)	0.025 µg/mL (≈ 0.0593 µM)	0.006 µg/mL (≈ 0.0142 µM)	0.0125 µg/mL (≈ 0.0297 µM)	0.2 µg/mL (≈ 0.475 µM)	0.2 µg/mL (≈ 0.475 µM)	–	1.9 mg/kg	≤ 0.006 µg/mL
CN1Cc2csc3c(C(=O)O)c(=O)c4cc(F)c(N5CCOCC5)c1c4n23	0.05 µg/mL (≈ 0.128 µM)	0.1 µg/mL (≈ 0.257 µM)	0.1 µg/mL (≈ 0.257 µM)	0.05 µg/mL (≈ 0.128 µM)	0.1 µg/mL (≈ 0.257 µM)	–	0.39 µg/mL (≈ 1 µM)	0.39 µg/mL (≈ 1 µM)	0.025 µg/mL (≈ 0.0642 µM)	0.006 µg/mL (≈ 0.0154 µM)	0.006 µg/mL (≈ 0.0154 µM)	0.2 µg/mL (≈ 0.514 µM)	0.2 µg/mL (≈ 0.514 µM)	–	> 12 mg/kg	< 0.006 µg/mL
CC1COc2c(N3CCN(C)CC3)c(F)cc3c(=O)c(C(=O)O)cn1c23 (configuration not stated) [OFLOXACIN]	1.56 µg/mL (≈ 4.32 µM)	0.1 µg/mL (≈ 0.277 µM)	–	0.1 µg/mL (≈ 0.277 µM)	–	14.6 mg/kg	1.56 µg/mL (≈ 4.32 µM)	–	–	–	–	6.25 µg/mL (≈ 17.3 µM)	50 µg/mL (≈ 138 µM)	–	11.4 mg/kg	–
